According to ChEMBL document CHEMBL3352049, “Taxanes with high potency inducing tubulin assembly overcome tumoural cell resistances” (Bioorg Med Chem, 2014):
The source made the active and inactive calls. No cut-off for these calls is given here.

Experiments:
A2780 [1] = experiment: Cytotoxicity against human A2780 cells by MTT assay; type: functional, cell-based
[2] = Cytotoxicity against human A2780AD cells by MTT assay; type: functional, cell-based; conditions: A2780 ADR
[3] = Resistance ratio of IC50 for human A2780AD cells to IC50 for human A2780 cells; type: functional, A2780 ADR
[4] = Cytotoxicity against human MCF7/R cells by MTT assay; type: functional, cell-based; conditions: MCF7R
HeLa [5] = experiment: Cytotoxicity against human HeLa cells by MTT assay; type: functional, cell-based
Summary of the method: (§1)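 MTT assay run as a modified version of an earlier method. IC50 in nM is the mean ± SEM of three independent assays. Relative resistance is the IC50 in the resistant line (1A9 tubulin mutants, or βIII-transfected HeLa) divided by the IC50 in the parental line (1A9 or HeLa).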

HeLa [6] = experiment: Cytotoxicity against human HeLa cells transfected with wild-type tubulin beta3 by MTT assay; type: functional, cell-based; summary of the method: as §1
HeLa [7] = experiment: Resistance ratio of IC50 for human HeLa cells transfected with wild-type tubulin beta3 to IC50 for human HeLa cells; type: functional
Summary of the method: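 Relative resistance is the IC50 in HeLa cells transfected with wild-type βIII-tubulin divided by the IC50 in parental HeLa cells. Each IC50 (nM) is the mean ± SEM of three independent assays.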

1A9 [8] = experiment: Cytotoxicity against human 1A9 cells by MTT assay; type: functional, cell-based; summary of the method: as §1
[9] = Cytotoxicity against human 1A9PTX10 cells by MTT assay; type: functional, cell-based; conditions: 1A9/ptx-10; summary of the method: as §1
1A9 [10] = experiment: Resistance ratio of IC50 for human 1A9PTX10 cells to IC50 for human 1A9 cells; type: functional
Summary of the method: (§2)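 Relative resistance is the IC50 in the 1A9 tubulin-mutant line divided by the IC50 in parental 1A9 ovarian carcinoma cells. Each IC50 (nM) is the mean ± SEM of three independent assays.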

[11] = Cytotoxicity against human 1A9PTX22 cells by MTT assay; type: functional, cell-based; conditions: 1A9/ptx-22; summary of the method: as §1
1A9 [12] = experiment: Resistance ratio of IC50 for human 1A9PTX22 cells to IC50 for human 1A9 cells; type: functional; summary of the method: as §2
[13] = Cytotoxicity against human 1A9/A8 cells by MTT assay; type: functional, cell-based; summary of the method: as §1
1A9 [14] = experiment: Resistance ratio of IC50 for human 1A9/A8 cells to IC50 for human 1A9 cells; type: functional
A549 [15] = experiment: Effect on microtubule cytoskeleton in human A549 cells assessed as induction of micronuleated cells with short microtubules in cytoplasm at 60 to 120 nM after 24 hrs by immunofluorescence assay; type: cell-based
Summary of the method: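 A549 cells were grown overnight on coverslips, then given DMSO vehicle or ligand (60 or 120 nM) for 24 h. Cells were permeabilized with Triton X-100 and fixed in 3.7% formaldehyde. Microtubules were stained with DM1A α-tubulin antibody and DNA with Hoechst 33342. Preparations were viewed by epifluorescence microscopy.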

A2780 [16] = experiment: Cell cycle arrest at G2/M phase in human A2780 cells at 30 nM after 20 hrs by flow cytometry; type: functional, cell-based
A2780 [17] = experiment: Cell cycle arrest at G2/M phase in human A2780 cells at 60 nM after 20 hrs by flow cytometry; type: functional, cell-based
[18] = Cell cycle arrest at G2/M phase in human A2780AD cells at 30 nM after 20 hrs by flow cytometry; type: functional, cell-based; conditions: A2780 ADR
[19] = Cell cycle arrest at G2/M phase in human A2780AD cells at 60 nM after 20 hrs by flow cytometry; type: functional, cell-based; conditions: A2780 ADR
A549 [20] = experiment: Cell cycle arrest at G2/M phase in human A549 cells at 30 nM after 20 hrs by flow cytometry; type: functional, cell-based
A549 [21] = experiment: Cell cycle arrest at G2/M phase in human A549 cells at 60 nM after 20 hrs by flow cytometry; type: functional, cell-based
Tubulin (Bos taurus) = Tubulin (Bos taurus) (UniProt Q6B856+Q862L2+Q862F3); experiment: Induction of calf brain tubulin polymerization assessed as tubulin concentration required to form microtubules by electron microscopy
Summary of the method: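 Critical tubulin concentration found by centrifugation and quantification of the polymer formed. Polymers adsorbed onto formvar/carbon-coated copper grids, stained with 1% uranyl acetate, and viewed by electron microscopy at 100 kV.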

microtubule (Bos taurus) [22] = experiment: Binding affinity to microtubule (Bos taurus) by STD NMR spectroscopy
microtubule (Bos taurus) [23] = experiment: Binding affinity to microtubule (Bos taurus) by TR-NOESY spectroscopy
microtubule (Bos taurus) [24] = experiment: Binding affinity to microtubule (Bos taurus) after 30 mins at 26 degC by flutax-2 displacement method
microtubule (Bos taurus) [25] = experiment: Binding affinity to microtubule (Bos taurus) after 30 mins at 27 degC by flutax-2 displacement method
microtubule (Bos taurus) [26] = experiment: Binding affinity to microtubule (Bos taurus) after 30 mins at 30 degC by flutax-2 displacement method
microtubule (Bos taurus) [27] = experiment: Binding affinity to microtubule (Bos taurus) after 30 mins at 32 degC by flutax-2 displacement method
microtubule (Bos taurus) [28] = experiment: Binding affinity to microtubule (Bos taurus) after 30 mins at 35 degC by flutax-2 displacement method
microtubule (Bos taurus) [29] = experiment: Binding affinity to microtubule (Bos taurus) after 30 mins at 37 degC by flutax-2 displacement method
microtubule (Bos taurus) [30] = experiment: Binding affinity to microtubule (Bos taurus) after 30 mins at 40 degC by flutax-2 displacement method
microtubule (Bos taurus) [31] = experiment: Binding affinity to microtubule (Bos taurus) after 30 mins at 42 degC by flutax-2 displacement method

## CC(=O)O[C@@]12CO[C@@H]1C[C@H](O)[C@@]1(C)C(=O)[C@H](OC(=O)N(C)C)C3=C(C)[C@@H](OC(=O)[C@H](O)[C@H](C=C(F)F)NC(=O)OC(C)(C)C)C[C@@](O)([C@@H](OC(=O)c4ccccc4)[C@H]21)C3(C)C
A2780 [1]
  IC50: 3.5 nM
[2]
  IC50: 15.1 nM
[3]
  Ratio IC50: 4.3
[4]
  IC50: 4.3 nM
HeLa [5]
  IC50: 2.5 nM
HeLa [6]
  IC50: 3.5 nM
HeLa [7]
  Ratio IC50: 1.4
1A9 [8]
  IC50: 3.2 nM
[9]
  IC50: 5.25 nM
1A9 [10]
  Ratio IC50: 1.6
[11]
  IC50: 7 nM
1A9 [12]
  Ratio IC50: 2.2
[13]
  IC50: 4 nM
1A9 [14]
  Ratio IC50: 1.2
A549 [15]
  Activity: Active
A2780 [16]
  Activity: Active
A2780 [17]
  Activity: Active
[18]
  Activity: Active
[19]
  Activity: Active
A549 [20]
  Activity: Active
A549 [21]
  Activity: Active
Tubulin (Bos taurus)
  Activity: 0.3 µM
Microtubule (Bos taurus) [22]
  Activity: Active
Microtubule (Bos taurus) [23]
  Activity: Active
Microtubule (Bos taurus) [24]
  Kb: 15 ×10⁷ /M
Microtubule (Bos taurus) [25]
  Kb: 14 ×10⁷ /M
Microtubule (Bos taurus) [26]
  Kb: 13 ×10⁷ /M
Microtubule (Bos taurus) [27]
  Kb: 13 ×10⁷ /M
Microtubule (Bos taurus) [28]
  Kb: 10 ×10⁷ /M
Microtubule (Bos taurus) [29]
  Kb: 10 ×10⁷ /M
Microtubule (Bos taurus) [30]
  Kb: 10 ×10⁷ /M
Microtubule (Bos taurus) [31]
  Kb: 8 ×10⁷ /M
